Test results as given in article PMC8605766 (ACS chemical neuroscience, 2021).
Values joined by “and” are separate entries in the source; they are usually repeats but may differ in a detail not shown here. Equal entries are not always repeated.

How the values were obtained:
S1PR1 = S1PR1 (Rattus norvegicus, UniProt P48303); assay: In vitro autoradiography of [^3H]CS1P1 in the rat brain and spinal cord; format: binding; details: 10 μM NIBR-0213
In short: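 Frozen 14 μm sections from adult SD rat brain and spinal cord, pre-incubated 5 min at RT in HBSS with 10 mM HEPES, 5 mM MgCl₂, 0.2% BSA, 0.1 mM EDTA, pH 7.4. Labelled with 0.5 nM radioligand, 1 h at RT with shaking. […] Washed 3 × 5 min, ice-cold water dip, air-dried overnight. Film exposure 15 days with tritium standards. Specific binding = total − nonspecific in randomly chosen ROIs.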

MS patients = details: particularly deep gray matter structures; cited from earlier work
[1] = target: recombinant human S1PR1 (hS1PR1) membranes (Homo sapiens, UniProt P21453); assay: Competition binding assay against [^3H]CS1P1 with recombinant hS1PR1 membranes; details: displacement of 8 nM [^3H]CS1P1, recombinant hS1PR1 membranes
Sequence of recombinant human S1PR1 (hS1PR1) membranes (P21453 whole entry): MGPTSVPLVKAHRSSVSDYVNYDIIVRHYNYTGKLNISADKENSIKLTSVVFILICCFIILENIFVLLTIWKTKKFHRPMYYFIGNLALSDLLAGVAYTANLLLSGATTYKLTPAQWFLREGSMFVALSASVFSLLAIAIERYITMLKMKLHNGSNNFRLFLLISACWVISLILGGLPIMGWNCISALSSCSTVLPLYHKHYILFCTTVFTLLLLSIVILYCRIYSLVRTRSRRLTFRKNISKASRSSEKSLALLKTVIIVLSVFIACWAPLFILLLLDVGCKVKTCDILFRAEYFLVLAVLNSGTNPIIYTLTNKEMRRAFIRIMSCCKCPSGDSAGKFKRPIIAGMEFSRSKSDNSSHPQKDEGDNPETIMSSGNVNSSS

Sequence of S1PR1 (P48303 whole entry): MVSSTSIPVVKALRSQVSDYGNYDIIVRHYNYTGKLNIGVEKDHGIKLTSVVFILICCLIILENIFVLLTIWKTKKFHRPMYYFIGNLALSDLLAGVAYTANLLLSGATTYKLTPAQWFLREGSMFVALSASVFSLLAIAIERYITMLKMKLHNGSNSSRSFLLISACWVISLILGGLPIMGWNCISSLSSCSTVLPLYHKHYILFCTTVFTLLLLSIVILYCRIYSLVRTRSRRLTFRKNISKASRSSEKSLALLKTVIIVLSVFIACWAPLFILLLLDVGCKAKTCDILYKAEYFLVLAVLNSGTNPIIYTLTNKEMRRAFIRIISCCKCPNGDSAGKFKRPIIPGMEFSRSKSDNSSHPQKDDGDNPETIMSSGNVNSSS

Cc1cc([C@@H](C)Nc2cccc(-c3cc(C)c(C(=O)N[C@@H](C)C(=O)O)c(C)c3)c2)ccc1Cl [NIBR-0213]
blocking of [^3H]CS1P1 radioactivity (S1PR1): can be blocked

CCCCCCCCc1ccc(CCC(N)(CO)CO)cc1 [fingolimod]
effect on brain atrophy (MS patients): reduced brain atrophy

CCCCCCCCCCCCC/C=C/[C@@H](O)[C@@H](N)COP(=O)(O)O [S1P, Sphingosine-1-phosphate]
Ki [1]: < 10 nM and 5.7 nM
